Bioassay records from PubChem BioAssay.
697 NFkB inh – lowers PMA/ionomycin-induced NF-kB signal in 697 B cells; AID 435022; actives 0.33% (n = 330,000); 697 B-cell NF-kB luciferase reporter, 16 h; inhibition, % at 4 µM; in the data active = inhibition above about 35%
APP transl inh – APP translation inhibition; actives 0.82% (n = 190,000); SH-SY5Y APP 5'UTR-luciferase reporter, luminescence; AID 1285; inhibition, % at 2 µM;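 active = inhibition above a set limit, derived from the sample mean plus 3 SD, cut at about 45% in these data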
aSyn 5UTR inh – MLPCN primary screen, SNCA 5' untranslated region | inhibition, % (tested at 7.5 µM) | alpha-synuclein 5'UTR reporter, inhibitor activity | actives 0.82% (n = 300,000); in the data active = inhibition above about 60%;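 also: H4 neuroglioblastoma cells stably carrying SNCA 5'UTR luciferase fusion; 0% = DMSO wells and 100% = positive control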
Jurkat NFkB inh – inhibitors of the PMA/ionomycin-induced NF-kB reporter in Jurkat cells. PMA/ionomycin-induced NF-kB luciferase reporter, luminescence. inhibition, % at 4 µM. actives 0.53% (n = 330,000). AID 435003; in the data active = inhibition above about 50%
TAG inh – reduces triacylglycerol accumulation in H9c2 cells | inhibition, % at 12.5 µM | Nile Red lipid (TAG) fluorescence; cells loaded with 200 µM oleic acid | actives 0.66% (n = 230,000) | AID 651582;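 active = pattern-corrected inhibition of lipid staining of at least 50% with the nuclear-stain viability signal not falling by more than 50%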;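 also: 0% = DMSO wells and 100% = triacsin C control wells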
Hep lipid drop – hepatic lipid droplet formation modulation. AML12 mouse hepatocytes, oleate lipid droplets, BODIPY imaging. inhibition, % at 6.5 µM. actives 0.4% (n = 240,000);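 active = lipid droplet intensity inhibited by at least 50%, with more than 500 cells counted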
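Test system: AML12 hepatocytes (mouse); reagent: oleate loading, 100 µM; dosing: one dose, 6.5 µM compound; incubation: overnight exposure; signal: fluorescence imaging, 20x objective, two fields per well; read-out basis: % inhibition of corrected integrated BODIPY droplet signal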
Jurkat NFkB conf – inhibitors of the PMA/ionomycin-induced NF-kB reporter in Jurkat cells, retest; shares compounds with Jurkat NFkB inh; Jurkat NF-kB luciferase, 16 h; inhibition, % at 4 µM; actives 27% (n = 2,700); AID 435020;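 active = inhibition reaching about 45% at 4 µM in either replicate, limit read from the data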;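 also: plate controls were PMA/ionomycin stimulated DMSO wells for no effect and unstimulated DMSO wells for full effect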
Numbers without * were called inactive; . = no result shown. A selection: hits, their analogues and other compounds. The true share with any hit is near 1.9%.

SMILES	697 NFkB inh	APP transl inh	aSyn 5UTR inh	Jurkat NFkB inh	TAG inh	Hep lipid drop	Jurkat NFkB conf
OCCCCO	18	.	.	-6	.	.	.
c1ccc2c(c1)[nH]c1cnccc12	7	4	-11	4	1	-7	.
COC(=O)C[C@]1(C(=O)OC)CN(C#N)N(c2ccc(Cl)cc2)C12c1ccccc1-c1ccccc12	-26	96*	96*	97*	145	11	77*
CC1CC(C)CC(C)C(O)C(C#N)=CC=CCC(C2CCCC2C(=O)O)OC(=O)CC(O)C(C)C1 (stereo not given)	.	.	.	.	107	.	.
CC1=CC(O)C(O)C2(C)C1CC1OC(=O)C(O)C3C(C)C(O)C4(O)OCC13C42 (stereo not given)	.	.	.	.	0	.	.
O=C(Nc1cccc(C(F)(F)F)c1)c1cccn(Cc2ccc3c(c2)OC(F)(F)O3)c1=O	8	11	-3	1	.	.	.
CCOC(=O)c1ccc(-[n+]2c(-c3ccccc3)cc(-c3ccccc3)cc2-c2ccccc2)cc1	-36	.	-38	26	.	.	.
Cc1ccc(Cn2cc(C=O)c3ccccc32)cc1	-3	.	48	11	.	.	.
Cc1ccc(-c2cc(-c3ccc(C)cc3)[n+](-c3ccccc3)c(-c3ccc(C)cc3)c2)cc1	-45	.	76*	97*	21	.	86*
CC[C@@H]1C=CC=CC[C@H](C)[C@@H](O)[C@@H](C)C(=O)[C@H](C)[C@@H](O)[C@H](C)C(=O)[C@H](C)[C@@H](O)[C@H](C)C=CC(=O)O[C@H]2[C@@H](C)[C@@H](CC1)O[C@@]1(CC[C@@H](C)[C@@H](C[C@H](C)O)O1)[C@@H]2C	17	.	36	53*	.	.	35
COc1ccccc1-n1c(/C=C/c2ccc(O)cc2)nc2ccccc2c1=O	-168	.	-12	-191	-5	.	-81
Cc1ccc(-c2cc(-c3ccccc3)cc(-c3ccccc3)[n+]2-c2ccccc2)cc1	-12	.	85*	54*	48	.	31
O=C(Nc1ccc(C(F)(F)F)cc1)c1cccn(Cc2ccc3c(c2)OC(F)(F)O3)c1=O	0	14	-18	54*	.	.	46
CN(C)c1ccc(-[n+]2c(-c3ccccc3)cc(-c3ccccc3)cc2-c2ccccc2)cc1	-28	45	84*	99*	.	-132	62*
CCCCN=C[C@]12CCC(O)CC1(O)CCC1[C@@H]2CC[C@]2(C)[C@H](C3C=CC(=O)O3)CCC12O (stereo not given in full)	-54	.	96*	94*	.	.	79*
CN(C(=O)Cc1ccc(Cl)c(Cl)c1)C(CN1CCCC1)c1cccc(OCC(=O)O)c1 (stereo not given)	6	.	.	9	5	.	.
COc1cc(OC)c(C=O)c(OC(=O)N(C)C)c1	3	10	17	4	12	0	.
C[C@]12CC[C@H]3[C@@H](CC[C@]4(O)C[C@@H](O)CC[C@]34C=O)[C@@]1(O)CC[C@@H]2C1=CC(=O)OC1	-53	.	.	98*	1	.	86*
COC(=O)[C@]12OC[C@]34C([C@@H](O)[C@@H]1O)[C@]1(C)CC(=O)C(O)=C(C)[C@@H]1C[C@H]3OC(=O)[C@H](O)[C@@H]24 (stereo not given in full)	-30	.	16	66*	65*	-2	86*
COc1cc2c(cc1O)[C@@H]1Cc3ccc(OC)c(O)c3CN1CC2	8	.	.	58*	22	.	27
C[C@]12CCC3C(CCC4=CC(O)CC[C@@]43/C=N/O)C1(O)CCC2C1=CC(=O)OC1 (stereo not given in full)	-27	.	113*	95*	.	-2	79*
COc1ccc(OC(=O)N(C)C[C@H]2OCc3cnnn3CCCC(=O)N([C@H](C)CO)C[C@@H]2C)cc1	.	.	.	.	-7	.	.
Cn1ncnc2c(=O)n(C)c(=O)nc1-2	14	.	98*	55*	.	.	99*
COc1cccc(NP(=O)(Oc2ccccc2)Oc2ccccc2)c1	-51	7	47	62*	.	-50	16
